Data from ChEMBL document CHEMBL3994597, “Resin Glycosides from Ipomoea alba Seeds as Potential Chemosensitizers in Breast Carcinoma Cells” (J Nat Prod, 2016).

Legend:
MCF7 [1] = experiment: Cytotoxicity against vinblastine-sensitive human MCF7 cells assessed as growth inhibition after 72 hrs by SRB assay; type: functional, cell-based; conditions: MCF7, 72 h
Summary of the method: (§1)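 Cells in log phase, grown in RPMI 1640 with 10% FBS at 37 °C, 5% CO2, humidified, were exposed in triplicate to test samples at 0.2−25 μg/mL for 72 h. Growth was read by sulforhodamine B staining. IC50 is the concentration giving 50% growth inhibition relative to untreated control, taken from a semilog plot of concentration (μg/mL) against % inhibition. Vinblastine served as positive control.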

MCF7 [2] = experiment: Cytotoxicity against multidrug resistant human MCF7 cells cultured in vinblastine free medium assessed as growth inhibition after 72 hrs by SRB assay; type: functional, cell-based; conditions: MCF7, 72 h; summary of the method: as §1
MCF7 [3] = experiment: Cytotoxicity against multidrug resistant human MCF7 cells cultured in vinblastine containing medium assessed as growth inhibition after 72 hrs by SRB assay; type: functional, cell-based; conditions: MCF7, 72 h; summary of the method: as §1
MDA-MB-231 = experiment: Cytotoxicity against human MDA-MB-231 cells assessed as growth inhibition after 72 hrs by SRB assay; type: functional, cell-based; conditions: MDA-MB-231, 72 h; summary of the method: as §1
HeLa = experiment: Cytotoxicity against human HeLa cells assessed as growth inhibition after 72 hrs by SRB assay; type: functional, cell-based; summary of the method: as §1
HCT-15 = experiment: Cytotoxicity against human HCT15 cells assessed as growth inhibition after 72 hrs by SRB assay; type: functional, cell-based; conditions: HCT-15, 72 h; summary of the method: as §1
HCT-116 = experiment: Cytotoxicity against human HCT116 cells assessed as growth inhibition after 72 hrs by SRB assay; type: functional, cell-based; conditions: HCT-116, 72 h; summary of the method: as §1
Homo sapiens [4] = species on record: Homo sapiens; experiment: (§2) Inhibition of multidrug resistance efflux pump in multidrug resistant human MCF7 cells cultured in vinblastine free medium assessed as potentiation of vinblastine-induced cytotoxicity by measuring fold reduction in vinblastine IC50 at 25 ug/ml after 72 hrs by SRB assay relative to vinblastine alone
Summary of the method: (§3)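 MCF-7/Vin− cells were a stock of the resistant line maintained in vinblastine-free medium.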

Homo sapiens [5] = species on record: Homo sapiens; experiment: as §2, with “containing” for “free”
Summary of the method: (§4)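 MCF-7/Vin+ resistant cells were kept in medium containing 0.192 μg/mL vinblastine to hold resistance.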

MCF7 [6] = experiment: Potentiation of vinblastine-induced cytotoxicity against vinblastine-sensitive human MCF7 cells assessed as fold reduction in vinblastine IC50 at 25 ug/ml after 72 hrs by SRB assay relative to vinblastine alone; type: functional
Summary of the method: (§5)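 Modulation assay in sensitive MCF-7 or resistant MCF-7/Vin cells. Cells received vinblastine at 0.00064−10 μg/mL, alone or with glycolipid at 25 or 5 μg/mL, for 72 h. Read-out was SRB, and vinblastine IC50 was derived as in the cytotoxicity assay. Reversal fold = IC50 of vinblastine alone / IC50 with glycolipid. Reserpine at 5 μg/mL served as positive control. Values are mean ± SD of three independent experiments.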

Homo sapiens [7] = species on record: Homo sapiens; experiment: (§6) Inhibition of multidrug resistance efflux pump in multidrug resistant human MCF7 cells cultured in vinblastine free medium assessed as potentiation of vinblastine-induced cytotoxicity by measuring fold reduction in vinblastine IC50 at 5 ug/ml after 72 hrs by SRB assay relative to vinblastine alone; summary of the method: as §3
Homo sapiens [8] = species on record: Homo sapiens; experiment: as §6, with “containing” for “free”; summary of the method: as §4
MCF7 [9] = experiment: Potentiation of vinblastine-induced cytotoxicity against vinblastine-sensitive human MCF7 cells assessed as fold reduction in vinblastine IC50 at 5 ug/ml after 72 hrs by SRB assay relative to vinblastine alone; type: functional; summary of the method: as §5

| SMILES | IC50 (MCF7 [1]) | IC50 (MCF7 [2]) | IC50 (MCF7 [3]) | IC50 (MDA-MB-231) | IC50 (HeLa) | IC50 (HCT-15) | IC50 (HCT-116) | fold change (FC) (Homo sapiens [4]) | fold change (FC) (Homo sapiens [5]) | fold change (FC) (MCF7 [6]) | fold change (FC) (Homo sapiens [7]) | fold change (FC) (Homo sapiens [8]) | fold change (FC) (MCF7 [9]) |
| --- | --- | --- | --- | --- | --- | --- | --- | --- | --- | --- | --- | --- | --- |
| COc1cc([C@@H]2c3cc4c(cc3[C@H](O)[C@H]3COC(=O)[C@H]23)OCO4)cc(OC)c1OC [PODOFILOX] | 0.02 µM | 0.2 µM | 0.3 µM | – | – | – | – | – | – | – | – | – | – |
| CC[C@]1(O)C[C@@H]2CN(CCc3c([nH]c4ccccc34)[C@@](C(=O)OC)(c3cc4c(cc3OC)N(C)[C@H]3[C@@](O)(C(=O)OC)[C@H](OC(C)=O)[C@]5(CC)C=CCN6CC[C@]43[C@@H]65)C2)C1 [VINBLASTINE] | 0.06 µM | 1.1 µM | 1.3 µM | 0.01 µM | 0.002 µM | 0.06 µM | 0.05 µM | – | – | – | – | – | – |
| COc1cc2c(c(OC)c1OC)-c1ccc(OC)c(=O)cc1[C@@H](NC(C)=O)CC2 [COLCHICINE] | 0.05 µM | 2.8 µM | 2.8 µM | – | – | – | – | – | – | – | – | – | – |
| CC[C@@]1(O)C(=O)OCc2c1cc1n(c2=O)Cc2cc3ccccc3nc2-1 [CAMPTOTHECIN] | < 0.0018 µM | < 0.0018 µM | < 0.0018 µM | – | – | – | – | – | – | – | – | – | – |
| C/C=C(\C)C(=O)O[C@@H]1[C@H](O)[C@@H](O)[C@H](O[C@@H]2[C@@H](O)[C@@H](OC(=O)/C(C)=C/C)[C@H](O[C@H]3[C@@H]4O[C@H]5[C@H](O[C@@H](CCC)CCCCCCCCCC(=O)O[C@H]3[C@H](O)[C@@H](CO)O4)O[C@H](C)[C@@H](O)[C@@H]5O)O[C@H]2C)O[C@@H]1C | 15.1 µM | > 20 µM | > 20 µM | > 20 µM | 17.4 µM | 14.3 µM | 15.1 µM | 5 | > 2520 | >87 | – | – | – |
| Cc1c2ccncc2c(C)c2c1[nH]c1ccccc12 [ELLIPTECINE] | – | 1.6 µM | 2 µM | – | – | – | – | – | – | – | – | – | – |
| COC(=O)[C@H]1[C@H]2C[C@@H]3c4[nH]c5cc(OC)ccc5c4CCN3C[C@H]2C[C@@H](OC(=O)c2cc(OC)c(OC)c(OC)c2)[C@@H]1OC [RESERPINE] | – | – | – | – | – | – | – | – | – | – | 20 | 3 | 11 |
| CCC[C@H]1CCCCCCCCCC(=O)O[C@H]2[C@H](OC[C@H]3O[C@@H](O[C@H]4[C@H](O1)O[C@H](C)[C@@H](O)[C@@H]4O)[C@H](O[C@@H]1O[C@@H](C)[C@H](OC(C)=O)[C@@H](O)[C@H]1O)[C@@H](O)[C@@H]3O)O[C@H](C)[C@@H](O)[C@@H]2OC(=O)[C@H](C)[C@@H](C)O | > 20 µM | > 20 µM | > 20 µM | > 20 µM | > 20 µM | > 20 µM | > 20 µM | 1 | 2 | 4 | – | – | – |
| C/C=C(\C)C(=O)O[C@H]1[C@H](O[C@H]2[C@@H]3O[C@H]4[C@H](O[C@@H](CCC)CCCCCCCCCC(=O)O[C@H]5[C@H](O[C@H]6[C@H](OC[C@@H](O3)[C@@H](O)[C@@H]2O)O[C@H](C)[C@@H](O)[C@@H]6O)O[C@@H](C)[C@H](O)[C@H]5O)O[C@H](C)[C@@H](O)[C@@H]4O)O[C@@H](C)[C@H](O)[C@H]1O | > 20 µM | > 20 µM | > 20 µM | > 20 µM | > 20 µM | > 20 µM | > 20 µM | 1700 | 3 | 4 | – | – | – |
| C/C=C(\C)C(=O)O[C@H]1[C@@H]2O[C@H]3[C@H](O[C@@H](CCC)CCCCCCCCCC(=O)O[C@@H]4[C@@H](O)[C@H](C)O[C@@H](O[C@H]5[C@H](O)[C@@H](C)O[C@@H](O[C@H]([C@H]1O)[C@H](C)O2)[C@@H]5O[C@@H]1O[C@@H](C)[C@H](O)[C@@H](O)[C@H]1OC(=O)[C@H](C)[C@@H](C)O)[C@@H]4O)O[C@H](C)[C@@H](O)[C@@H]3O | > 20 µM | > 20 µM | > 20 µM | > 20 µM | > 20 µM | > 20 µM | > 20 µM | 283 | 3 | 37 | – | – | – |
| C/C=C(\C)C(=O)O[C@@H]1[C@H](O)[C@@H](O)[C@H](O[C@@H]2[C@@H](O)[C@@H](OC(=O)/C(C)=C/C)[C@H](O[C@H]3[C@@H]4O[C@H]5[C@H](O[C@@H](CCCCC)CCCCCCCCCC(=O)O[C@H]3[C@H](O)[C@@H](CO)O4)O[C@H](C)[C@@H](O)[C@@H]5O)O[C@H]2C)O[C@@H]1C | 8 µM | 16.3 µM | 17 µM | 11.6 µM | 9.6 µM | 9.8 µM | 15.9 µM | > 1980 | > 2520 | >87 | – | – | – |
| CCC[C@H]1CCCCCCCCCC(=O)O[C@H]2[C@H](O[C@H]3[C@H](O)[C@@H](C)O[C@@H](O[C@H]4[C@H](O1)O[C@H](C)[C@@H](O)[C@@H]4O)[C@@H]3O[C@@H]1O[C@@H](C)[C@H](OC(C)=O)[C@@H](O)[C@H]1O)O[C@H](C)[C@@H](O)[C@@H]2OC(=O)[C@H](C)[C@@H](C)O | > 20 µM | > 20 µM | > 20 µM | > 20 µM | > 20 µM | > 20 µM | > 20 µM | 322 | 201 | 34 | – | – | – |
